ChEMBL document CHEMBL1134728, “Heterocyclic substituted anthralin derivatives as inhibitors of keratinocyte growth and inducers of differentiation” (Bioorg Med Chem Lett, 2001)

Experiments:
[1] = Compound was tested for the induction of HaCaT keratinocyte differentiation at 1 uM expressed as the amount of cross-linked protein in cornified envelope assay; format: functional, Homo sapiens
Procedure, shortened: (§1)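 Terminal differentiation of HaCaT keratinocytes measured as insoluble cross-linked protein envelopes, using a modified method; protein in envelope preparations quantified by Bradford. Value is the difference in cross-linked protein per mg protein between treated and vehicle-control cells; means ± SEM of three independent experiments; significance vs vehicle p < 0.05.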

[2] = Compound was tested for the induction of HaCaT keratinocyte differentiation at 10 uM expressed as the amount of cross-linked protein in cornified envelope assay; format: functional, Homo sapiens; procedure, shortened: as §1
[3] = Compound was tested for the induction of HaCaT keratinocyte differentiation at 5 uM expressed as the amount of cross-linked protein in cornified envelope assay; format: functional, Homo sapiens; procedure, shortened: as §1
[4] = Deoxyribose degradation measured as hydroxyl radical generation in HaCaT cell at 75 uM expressed as malondialdehyde released; format: functional, Homo sapiens
[5] = Activity of LDH release in HaCaT cells after treatment with 2 uM concentration of the compound; format: functional, Homo sapiens
Procedure, shortened: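 LDH activity (mU) released into the HaCaT culture medium after compound treatment, taken as a marker of plasma membrane integrity and cytotoxicity; compared against vehicle controls; N=3.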

[6] = Antiproliferative activity against growth of HaCaT cell was determined; format: functional, cell-based; conditions: Homo sapiens

SMILES | Amount of cross-linked protein [1] | Amount of cross-linked protein [2] | Amount of cross-linked protein [3] | DD [4] | LDH release [5] | IC50 [6] [nM]
O=C1c2c(O)cccc2Cc2cccc(O)c21 [ANTHRALIN] | 3.7 (ug of cross-linked protein) (mg of protein)-1 | 5.8 (ug of cross-linked protein) (mg of protein)-1 | 4.9 (ug of cross-linked protein) (mg of protein)-1 | 2.89 uM mM-1 | 294 mU | 700
O=C1c2c(O)cccc2C(C(=O)c2ccsc2)c2cccc(O)c21 | -0.6 (ug of cross-linked protein) (mg of protein)-1 | 3.4 (ug of cross-linked protein) (mg of protein)-1 | 0.6 (ug of cross-linked protein) (mg of protein)-1 | 0.82 uM mM-1 | – | > 5000
O=C1c2c(O)cccc2C(C(=O)c2cc3ccccc3[nH]2)c2cccc(O)c21 | 2 (ug of cross-linked protein) (mg of protein)-1 | 5.7 (ug of cross-linked protein) (mg of protein)-1 | 4.8 (ug of cross-linked protein) (mg of protein)-1 | 0.17 uM mM-1 | 167 mU | 700
O=C1c2c(O)cccc2C(C(=O)c2cccs2)c2cccc(O)c21 | -0.9 (ug of cross-linked protein) (mg of protein)-1 | 3.7 (ug of cross-linked protein) (mg of protein)-1 | 0.7 (ug of cross-linked protein) (mg of protein)-1 | 0.65 uM mM-1 | – | > 5000
O=C1c2c(O)cccc2C(C(=O)c2ccccc2)c2cccc(O)c21 | – | – | – | 2.31 uM mM-1 | – | > 5000
O=C1c2c(O)cccc2C(C(=O)c2ccc[nH]2)c2cccc(O)c21 | 2.3 (ug of cross-linked protein) (mg of protein)-1 | 6.5 (ug of cross-linked protein) (mg of protein)-1 | 5.7 (ug of cross-linked protein) (mg of protein)-1 | 1.77 uM mM-1 | 202 MU | 600
O=C1c2c(O)cccc2C(C(=O)/C=C/c2ccco2)c2cccc(O)c21 | -0.2 (ug of cross-linked protein) (mg of protein)-1 | 1.9 (ug of cross-linked protein) (mg of protein)-1 | 0.6 (ug of cross-linked protein) (mg of protein)-1 | 1.69 uM mM-1 | 147 mU | 1500
O=C1c2c(O)cccc2C(C(=O)c2ccco2)c2cccc(O)c21 | 0.5 (ug of cross-linked protein) (mg of protein)-1 | 5.8 (ug of cross-linked protein) (mg of protein)-1 | 3.5 (ug of cross-linked protein) (mg of protein)-1 | 0.41 uM mM-1 | 242 mU | 1200
O=C1c2c(O)cccc2C(C(=O)/C=C/c2cccs2)c2cccc(O)c21 | 2 (ug of cross-linked protein) (mg of protein)-1 | 5.6 (ug of cross-linked protein) (mg of protein)-1 | 5 (ug of cross-linked protein) (mg of protein)-1 | 1.13 uM mM-1 | 166 mU | 4200
O=C1c2cccc(O)c2C(=O)c2c(O)cccc21 [DANTHRON] | 0.6 (ug of cross-linked protein) (mg of protein)-1 | 0 (ug of cross-linked protein) (mg of protein)-1 | -0.1 (ug of cross-linked protein) (mg of protein)-1 | – | – | –
